According to ChEMBL document CHEMBL1150290, “Novel anti-inflammatory agents based on pyridazinone scaffold; design, synthesis and in vivo activity” (Bioorg Med Chem, 2008):

What was measured:
[1] = test system: Rattus norvegicus; assay: Antiinflammatory activity against carrageenan-induced paw edema in sc dosed Albino rat assessed as inhibition of paw edema volume measured 4 hrs after carrageenan challenge; assay type: functional
Procedure, shortened: (§1)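 Rats randomized into groups of six. Edema induced by subplantar injection of 50 µL 2% carrageenan in 0.9% saline. Compounds in DMSO given sc at 5, 10, 15, 20 and 25 µmol/kg, 1 h before carrageenan; controls got DMSO. Paw volume read by water plethysmometer immediately and 4 h after carrageenan. Protection = (Vc − Vd)/Vc × 100. ED50 taken from dose-response curves at 4 h. Means ± SEM.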

[2] = test system: Rattus norvegicus; assay: Toxicity in Albino rat assessed as gastric-ulcerogenic effect at 30 uM/kg, po twice daily for 3 days; assay type: organism-based; details: in vivo, 72 h, 30 µM/kg per day
Procedure, shortened: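 Male albino rats (100–120 g), six per group, fasted 12 h with water ad libitum. Compounds given orally in two equal doses at 0 and 12 h for three successive days, 30 µM/kg per day; controls received 1% gum acacia orally. Rats killed with diethyl ether 6 h after the last dose and stomachs removed. Lesion severity scored on an arbitrary scale as ulcer index; % ulceration = ulcer-bearing animals/total × 100.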

[3] = test system: Rattus norvegicus; assay: Antiinflammatory activity in sc dosed Albino rat assessed as protection against carrageenan-induced paw edema measured 4 hrs after carrageenan challenge; assay type: functional; procedure, shortened: as §1
[4] = test system: Rattus norvegicus; assay: Antiinflammatory activity in sc dosed Albino rat assessed as protection against carrageenan-induced paw edema measured 4 hrs after carrageenan challenge relative to indomethacin; assay type: functional

Compound	ED50 [1]	Activity [2]	Activity [3]	Activity [4]
CN1N=C(/C=C/c2ccc3c(c2)OCO3)CCC1=O	34.3 µmol/kg	10%		
O=C1CCC(/C=C/c2ccc3c(c2)OCCO3)=NN1	27 µmol/kg	0%		
O=C1CCC(/C=C/c2ccc(-c3ccccc3)cc2)=NN1c1ccccc1	38.6 µmol/kg	10%		
O=C1CCC(CCc2ccc3c(c2)OCCO3)=NN1	17 µmol/kg	0%	61.22%	82.28
O=C1CCC(/C=C/c2ccc(-c3ccccc3)cc2)=NN1	24.6 µmol/kg	10%		
O=C1CCC(/C=C/c2ccc(Oc3ccccc3)cc2)=NN1	28.8 µmol/kg	0%		
CN1N=C(/C=C/c2ccc(-c3ccccc3)cc2)CCC1=O	32.4 µmol/kg	20%		
CN1N=C(CCc2ccc(-c3ccccc3)cc2)CCC1=O	22.3 µmol/kg	0%		
O=C1CCC(CCc2ccc(-c3ccccc3)cc2)=NN1	18.7 µmol/kg	10%	58.16%	78.17
Cc1ccc(-c2cc(C(F)(F)F)nn2-c2ccc(S(N)(=O)=O)cc2)cc1 [CELECOXIB]	16.7 µmol/kg	0%	77.5%	104.23
COc1ccc2c(c1)c(CC(=O)O)c(C)n2C(=O)c1ccc(Cl)cc1 [INDOMETHACIN]	9.7 µmol/kg	100%	74.4%	
